Data: ChEMBL document CHEMBL4229342, “Synthesis of novel proxyphylline derivatives with dual Anti-Candida albicans and anticancer activity” (Eur J Med Chem, 2018)

Each molecule was assayed on Candida albicans (assay: Growth inhibition of Candida albicans ATCC 90028 at 2 ug/ml incubated for 4 hrs at 35 degC by broth microdilution method relative to control). Conditions: ATCC 90028, 4 h, read-out: GI.
Type: functional

Structure (SMILES)	inhibition of growth at 2 µg/mL
CC(Cn1cnc2c1c(=O)n(C)c(=O)n2C)OC(=O)CC(=O)c1ccccc1 (centres undefined)	99.1%

What follows are molecules tested on Candida albicans (assay: Growth inhibition of Candida albicans ATCC 90028 at 0.0625 ug/ml incubated for 4 hrs at 35 degC by broth microdilution method relative to control). Conditions: ATCC 90028, 4 h, read-out: GI.
Type: functional

Structure (SMILES)	inhibition of growth at 0.0625 µg/mL
CC(Cn1cnc2c1c(=O)n(C)c(=O)n2C)OC(=O)CC(=O)c1ccccc1 (centres undefined)	99.1%

These molecules were tested on Candida albicans (assay: Growth inhibition of Candida albicans ATCC 90028 at 1 ug/ml incubated for 18 hrs at 35 degC by broth microdilution method relative to control). Conditions: ATCC 90028, 18 h, read-out: GI.
Type: functional

Structure (SMILES)	inhibition of growth at 1 µg/mL
CC(Cn1cnc2c1c(=O)n(C)c(=O)n2C)OC(=O)CC(=O)c1ccccc1 (centres undefined)	99.3%

The molecules below were run on Candida albicans (assay: Fungicidal activity against Candida albicans ATCC 90028 assessed as log reduction in cell viability at 16 ug/ml after 48 hrs at 35 degC). Conditions: not given.
Type: functional
Summary of the method: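 MFC assay on C. albicans ATCC 90028 following M27-A3, at the molar equivalent of 16 µg/mL. CFU of treated cells were compared with CFU of the untreated inoculum. Activity is given as lg R = lg CFU/mL control − lg CFU/mL treated, and lg R ≥3 was defined as fungicidal. Values are means of two independent experiments.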

Structure (SMILES)	log(activity)
CC(Cn1cnc2c1c(=O)n(C)c(=O)n2C)OC(=O)CC(=O)c1ccccc1 (centres undefined)	0.7

Each molecule was assayed on MCF7 (assay: Antiproliferative activity against human MCF7 cells assessed as cell viability at 200 uM after 72 hrs by MTT assay). Conditions: MCF7, 72 h, read-out: Activity.
Type: functional
Summary of the method: (§1)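 MTT viability assay in CCRF-CEM and MCF-7 cells after 72 h exposure at 25, 50, 100 and 200 µM. Results are relative to control cells without inhibitor in 0.5% DMSO. Done in triplicate; values are means ± SD of three independent experiments.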

Structure (SMILES)	viability at 200 µM
CC(Cn1cnc2c1c(=O)n(C)c(=O)n2C)OC(=O)CC(=O)c1ccccc1 (centres undefined)	81.8%

These molecules were tested on Candida albicans (assay: Growth inhibition of Candida albicans ATCC 90028 at 2 ug/ml incubated for 18 hrs at 35 degC by broth microdilution method relative to control). Conditions: ATCC 90028, 18 h, read-out: GI.
Type: functional

Structure (SMILES)	inhibition of growth at 2 µg/mL
CC(Cn1cnc2c1c(=O)n(C)c(=O)n2C)OC(=O)CC(=O)c1ccccc1 (centres undefined)	99.3%

Each molecule was assayed on Candida albicans (assay: Growth inhibition of Candida albicans ATCC 90028 at 8 ug/ml incubated for 4 hrs at 35 degC by broth microdilution method relative to control). Conditions: ATCC 90028, 4 h, read-out: GI.
Type: functional

Structure (SMILES)	inhibition of growth at 8 µg/mL
CC(Cn1cnc2c1c(=O)n(C)c(=O)n2C)OC(=O)CC(=O)c1ccccc1 (centres undefined)	99.1%

The molecules below were run on Candida albicans (assay: Growth inhibition of Candida albicans ATCC 90028 at 4 ug/ml incubated for 18 hrs at 35 degC by broth microdilution method relative to control). Conditions: ATCC 90028, 18 h, read-out: GI.
Type: functional

Structure (SMILES)	inhibition of growth at 4 µg/mL
CC(Cn1cnc2c1c(=O)n(C)c(=O)n2C)OC(=O)CC(=O)c1ccccc1 (centres undefined)	99.2%

Each molecule was assayed on Candida albicans (assay: Growth inhibition of Candida albicans ATCC 90028 at 0.5 ug/ml incubated for 4 hrs at 35 degC by broth microdilution method relative to control). Conditions: ATCC 90028, 4 h, read-out: GI.
Type: functional

Structure (SMILES)	inhibition of growth at 0.5 µg/mL
CC(Cn1cnc2c1c(=O)n(C)c(=O)n2C)OC(=O)CC(=O)c1ccccc1 (centres undefined)	99%

These molecules were tested on MCF7 (assay: Antiproliferative activity against human MCF7 cells assessed as cell viability at 100 uM after 72 hrs by MTT assay). Conditions: MCF7, 72 h, read-out: Activity.
Type: functional
Summary of the method: as §1

Structure (SMILES)	viability at 100 µM
CC(Cn1cnc2c1c(=O)n(C)c(=O)n2C)OC(=O)CC(=O)c1ccccc1 (centres undefined)	79.3%

These molecules were tested on CCRF-CEM (assay: Antiproliferative activity against human CCRF-CEM cells assessed as cell viability at 100 uM after 72 hrs by MTT assay). Conditions: read-out: Activity.
Type: functional
Summary of the method: as §1

Structure (SMILES)	viability at 100 µM
CC(Cn1cnc2c1c(=O)n(C)c(=O)n2C)OC(=O)CC(=O)c1ccccc1 (centres undefined)	65.6%

The molecules below were run on CCRF-CEM (assay: Antiproliferative activity against human CCRF-CEM cells assessed as cell viability at 200 uM after 72 hrs by MTT assay). Conditions: read-out: Activity.
Type: functional
Summary of the method: as §1

Structure (SMILES)	viability at 200 µM
CC(Cn1cnc2c1c(=O)n(C)c(=O)n2C)OC(=O)CC(=O)c1ccccc1 (centres undefined)	38.5%

What follows are molecules tested on Candida albicans (assay: Growth inhibition of Candida albicans ATCC 90028 at 0.0625 ug/ml incubated for 18 hrs at 35 degC by broth microdilution method relative to control). Conditions: ATCC 90028, 18 h, read-out: GI.
Type: functional

Structure (SMILES)	inhibition of growth at 0.0625 µg/mL
CC(Cn1cnc2c1c(=O)n(C)c(=O)n2C)OC(=O)CC(=O)c1ccccc1 (centres undefined)	99.2%

The molecules below were run on Candida albicans (assay: Growth inhibition of Candida albicans ATCC 90028 at 0.125 ug/ml incubated for 4 hrs at 35 degC by broth microdilution method relative to control). Conditions: ATCC 90028, 4 h, read-out: GI.
Type: functional

Structure (SMILES)	inhibition of growth at 0.125 µg/mL
CC(Cn1cnc2c1c(=O)n(C)c(=O)n2C)OC(=O)CC(=O)c1ccccc1 (centres undefined)	99%

What follows are molecules tested on CCRF-CEM (assay: Antiproliferative activity against human CCRF-CEM cells assessed as cell viability at 25 uM after 72 hrs by MTT assay). Conditions: read-out: Activity.
Type: functional
Summary of the method: as §1

Structure (SMILES)	viability at 25 µM
CC(Cn1cnc2c1c(=O)n(C)c(=O)n2C)OC(=O)CC(=O)c1ccccc1 (centres undefined)	85.1%

The molecules below were run on Candida albicans (assay: Growth inhibition of Candida albicans ATCC 90028 at 8 ug/ml incubated for 48 hrs at 35 degC by broth microdilution method relative to control). Conditions: ATCC 90028, 48 h, read-out: GI.
Type: functional

Structure (SMILES)	inhibition of growth at 8 µg/mL
CC(Cn1cnc2c1c(=O)n(C)c(=O)n2C)OC(=O)CC(=O)c1ccccc1 (centres undefined)	99%

The molecules below were run on Candida albicans (assay: Growth inhibition of Candida albicans ATCC 90028 at 16 ug/ml incubated for 48 hrs at 35 degC by broth microdilution method relative to control). Conditions: ATCC 90028, 48 h, read-out: GI.
Type: functional

Structure (SMILES)	inhibition of growth at 16 µg/mL
CC(Cn1cnc2c1c(=O)n(C)c(=O)n2C)OC(=O)CC(=O)c1ccccc1 (centres undefined)	99%

The molecules below were run on MCF7 (assay: Antiproliferative activity against human MCF7 cells assessed as cell viability at 25 uM after 72 hrs by MTT assay). Conditions: MCF7, 72 h, read-out: Activity.
Type: functional
Summary of the method: as §1

Structure (SMILES)	viability at 25 µM
CC(Cn1cnc2c1c(=O)n(C)c(=O)n2C)OC(=O)CC(=O)c1ccccc1 (centres undefined)	91.3%

These molecules were tested on Candida albicans (assay: Growth inhibition of Candida albicans ATCC 90028 at 8 ug/ml incubated for 18 hrs at 35 degC by broth microdilution method relative to control). Conditions: ATCC 90028, 18 h, read-out: GI.
Type: functional

Structure (SMILES)	inhibition of growth at 8 µg/mL
CC(Cn1cnc2c1c(=O)n(C)c(=O)n2C)OC(=O)CC(=O)c1ccccc1 (centres undefined)	99.8%

Each molecule was assayed on Candida albicans (assay: Growth inhibition of Candida albicans ATCC 90028 at 0.125 ug/ml incubated for 18 hrs at 35 degC by broth microdilution method relative to control). Conditions: ATCC 90028, 18 h, read-out: GI.
Type: functional

Structure (SMILES)	inhibition of growth at 0.125 µg/mL
CC(Cn1cnc2c1c(=O)n(C)c(=O)n2C)OC(=O)CC(=O)c1ccccc1 (centres undefined)	99.2%

The molecules below were run on Candida albicans (assay: Growth inhibition of Candida albicans ATCC 90028 at 0.5 ug/ml incubated for 18 hrs at 35 degC by broth microdilution method relative to control). Conditions: ATCC 90028, 18 h, read-out: GI.
Type: functional

Structure (SMILES)	inhibition of growth at 0.5 µg/mL
CC(Cn1cnc2c1c(=O)n(C)c(=O)n2C)OC(=O)CC(=O)c1ccccc1 (centres undefined)	99.1%

Each molecule was assayed on Candida albicans (assay: Growth inhibition of Candida albicans ATCC 90028 at 0.25 ug/ml incubated for 4 hrs at 35 degC by broth microdilution method relative to control). Conditions: ATCC 90028, 4 h, read-out: GI.
Type: functional

Structure (SMILES)	inhibition of growth at 0.25 µg/mL
CC(Cn1cnc2c1c(=O)n(C)c(=O)n2C)OC(=O)CC(=O)c1ccccc1 (centres undefined)	99%

What follows are molecules tested on Candida albicans (assay: Growth inhibition of Candida albicans ATCC 90028 at 1 ug/ml incubated for 4 hrs at 35 degC by broth microdilution method relative to control). Conditions: ATCC 90028, 4 h, read-out: GI.
Type: functional

Structure (SMILES)	inhibition of growth at 1 µg/mL
CC(Cn1cnc2c1c(=O)n(C)c(=O)n2C)OC(=O)CC(=O)c1ccccc1 (centres undefined)	99.1%

What follows are molecules tested on CCRF-CEM (assay: Antiproliferative activity against human CCRF-CEM cells assessed as cell viability at 50 uM after 72 hrs by MTT assay). Conditions: read-out: Activity.
Type: functional
Summary of the method: as §1

Structure (SMILES)	viability at 50 µM
CC(Cn1cnc2c1c(=O)n(C)c(=O)n2C)OC(=O)CC(=O)c1ccccc1 (centres undefined)	88.1%

The molecules below were run on MCF7 (assay: Antiproliferative activity against human MCF7 cells assessed as cell viability at 50 uM after 72 hrs by MTT assay). Conditions: MCF7, 72 h, read-out: Activity.
Type: functional
Summary of the method: as §1

Structure (SMILES)	viability at 50 µM
CC(Cn1cnc2c1c(=O)n(C)c(=O)n2C)OC(=O)CC(=O)c1ccccc1 (centres undefined)	79.8%

Each molecule was assayed on Candida albicans (assay: Growth inhibition of Candida albicans ATCC 90028 at 0.25 ug/ml incubated for 18 hrs at 35 degC by broth microdilution method relative to control). Conditions: ATCC 90028, 18 h, read-out: GI.
Type: functional

Structure (SMILES)	inhibition of growth at 0.25 µg/mL
CC(Cn1cnc2c1c(=O)n(C)c(=O)n2C)OC(=O)CC(=O)c1ccccc1 (centres undefined)	99.1%

What follows are molecules tested on Candida albicans (assay: Growth inhibition of Candida albicans ATCC 90028 at 16 ug/ml incubated for 18 hrs at 35 degC by broth microdilution method relative to control). Conditions: ATCC 90028, 18 h, read-out: GI.
Type: functional

Structure (SMILES)	inhibition of growth at 16 µg/mL
CC(Cn1cnc2c1c(=O)n(C)c(=O)n2C)OC(=O)CC(=O)c1ccccc1 (centres undefined)	99.7%

Each molecule was assayed on Candida albicans (assay: Growth inhibition of Candida albicans ATCC 90028 at 0.0313 ug/ml incubated for 4 hrs at 35 degC by broth microdilution method relative to control). Conditions: ATCC 90028, 4 h, read-out: GI.
Type: functional

Structure (SMILES)	inhibition of growth at 0.0313 µg/mL
CC(Cn1cnc2c1c(=O)n(C)c(=O)n2C)OC(=O)CC(=O)c1ccccc1 (centres undefined)	99.1%

The molecules below were run on Candida albicans (assay: Growth inhibition of Candida albicans ATCC 90028 at 0.0313 ug/ml incubated for 18 hrs at 35 degC by broth microdilution method relative to control). Conditions: ATCC 90028, 18 h, read-out: GI.
Type: functional

Structure (SMILES)	inhibition of growth at 0.0313 µg/mL
CC(Cn1cnc2c1c(=O)n(C)c(=O)n2C)OC(=O)CC(=O)c1ccccc1 (centres undefined)	99.2%
